High-throughput results from PubChem.
Only some compounds are listed: those with a hit (about 1.8% of all), similar ones and a draw of the others.
APJ agonist = activates the human apelin receptor APJ; P35414; CHO-K1 APJ PathHunter beta-arrestin, luminescence; 0% DMSO wells, 100% apelin; activation, % at 20 µM; 330,000 compounds, 0.11% hits; AID 2520;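 active means activation more than six SD over the plate average, tested at 20 µM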;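 further: 0% = DMSO alone and 100% = apelin-13 at 10 nM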
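Test system – PathHunter CHO-K1 APJ (AGTRL-1) beta-arrestin reporter cells · Input – 1000 cells/well · Compound – single test compound dose, 20 µM final, 1% DMSO · Times – compound stimulation 90 min at 25 °C, detection 60 min · Technique – beta-gal luminescence · Read-out basis – APJ–arrestin association signal · Control set – negative DMSO alone, positive Apelin-13 at 10 nM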
B2AR ag = human beta-2 adrenergic receptor agonism by FAP; P07550; Am2.2-beta2AR cells, FAP receptor internalization, flow cytometry; response, % (no concentration beside the values); 340,000 compounds, 0.43% hits;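 active means response above a set limit, near 3 SD of response in nonfluorescent compounds, cut at about 42% in these data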
APJ antag = blocks the human apelin receptor APJ. P35414. CHO-K1 APJ beta-arrestin complementation, luminescence. inhibition, % at 20 µM. 330,000 compounds, 0.32% hits;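 active means inhibition above about 40% at 20 µM, limit read from the data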;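 further: cells challenged with 10 nM apelin-13 agonist together with compound; plate controls were apelin-13 plus DMSO wells for no effect and DMSO wells lacking apelin-13 for full effect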
CXCR6 inh = CXCR6 (human) receptor inhibition. inhibition, % at 20 µM. 360,000 compounds, 0.36% hits. O00574. CHO-K1 PathHunter CXCR6 beta-arrestin, luminescence; in the data active means inhibition above about 34%, passing the limit was not always enough;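 further: antagonist mode with CXCL16 agonist at 10 nM final; 0% = 10 nM CXCL16 with DMSO and 100% = unstimulated wells without agonist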
Target sequence (O00574 whole entry, looked up): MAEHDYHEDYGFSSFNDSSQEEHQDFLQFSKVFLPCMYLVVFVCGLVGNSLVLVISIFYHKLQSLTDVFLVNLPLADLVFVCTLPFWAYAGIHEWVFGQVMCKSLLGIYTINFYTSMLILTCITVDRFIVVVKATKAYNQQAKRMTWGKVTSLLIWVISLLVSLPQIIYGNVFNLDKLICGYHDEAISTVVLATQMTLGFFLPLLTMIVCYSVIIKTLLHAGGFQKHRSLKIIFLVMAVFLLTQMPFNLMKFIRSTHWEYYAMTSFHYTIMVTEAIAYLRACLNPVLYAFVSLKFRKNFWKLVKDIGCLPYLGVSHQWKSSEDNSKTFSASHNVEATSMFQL
EBI2 antag = blocks human EBI2 receptor beta-arrestin signaling. P32249. EBI2 beta-arrestin recruitment, luminescence, 7a,25-OHC stimulated. inhibition, % at 5 µM. 360,000 compounds, 0.81% hits; in the data active means inhibition above about 38%;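 further: enzyme fragment complementation signal reports receptor beta-arrestin coupling in cells; 0% = agonist plus DMSO wells and 100% = wells without agonist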
CCR6 antagonist = CCR6 (human) receptor antagonism; CHO-K1 CCR6 PathHunter beta-arrestin, luminescence, CCL20-stimulated; inhibition, % at 20 µM; 340,000 compounds, 0.49% hits;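 active means compounds whose inhibition of the agonist-driven luminescence signal at 20 µM reaches about 50%, limit read from the data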;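 further: cells stimulated with CCL20 at 14 nM final; plate controls were DMSO with CCL20 for no effect and DMSO without agonist for full effect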
EBI2 conf = confirmation of human EBI2 receptor antagonists; shares compounds with EBI2 antag; EBI2 beta-arrestin luminescence, 7a,25-OHC antagonism; inhibition, % at 5 µM; 2,400 compounds, 29% hits;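 active means inhibition of at least 50%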
EBI2 ag = activates EBI2, counter-screen for EBI2 antagonists | shares compounds with EBI2 antag | EBI2-expressing cells, agonist mode, luminescence, 60 min; 0% vehicle, 100% 7α,25-dihydroxycholesterol control | activation, % at 5 µM | 2,400 tested, under 10 active;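 active means activation of at least 50%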
bGal counter = beta-galactosidase inhibition counter-screen; 2,400 compounds, 1% hits; purified beta-galactosidase, luminescent Galacton Star, 15 min; shares compounds with EBI2 antag; AID 652176; inhibition, % at 5 µM;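 active means replicate-average signal at least 3 plate SD below neutral wells, shown as high inhibition, flagging enzyme-inhibiting false positives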;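 further: 0% = DMSO wells with enzyme and 100% = wells lacking enzyme; higher means stronger loss of beta-gal luminescence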
The depositor's hits bear a star.

`COc1ccc2[nH]c(C(=O)N3CCN(Cc4ccccc4)CC3)cc2c1OC` gave APJ agonist -5, B2AR ag 11, APJ antag 16, CXCR6 inh -3, EBI2 antag 52*, CCR6 antagonist 6, EBI2 conf 17, EBI2 ag 0 and bGal counter -10.
CC(C)c1cn(CC[C@@H]2CC[C@@H](NC(=O)C3CCCCC3)[C@@H](CO)O2)nn1 was read as EBI2 antag -4.
O=C1NC(Cc2ccc(O)cc2)c2nc3ccc(Cl)cc3c(=O)n2-c2ccc(Cl)cc21 (centres undefined) was read as APJ agonist -2 and APJ antag 11.
Cc1ccc(C)c(S(=O)(=O)N2CCN(C(=O)CNC(=O)c3ccc4ccccc4c3)CC2)c1 was read as APJ agonist 0, APJ antag 7, CXCR6 inh 8, EBI2 antag 63*, CCR6 antagonist 12, EBI2 conf 50, EBI2 ag 1 and bGal counter 3.
`CCOC(=O)C1(CC)NC(c2ccc(OC)c(OC)c2)C2C(=O)N(c3cccc(C(C)=O)c3)C(=O)C21` (centres undefined) gave APJ agonist 4, B2AR ag -5, APJ antag -12, CXCR6 inh 1, EBI2 antag -2 and CCR6 antagonist -5.
Screening Cc1ccc(-c2c3c(nc4sc(C(N)=O)c(N)c24)CCC3)cc1 returned APJ agonist -6, B2AR ag -3, APJ antag 8, CXCR6 inh -1, EBI2 antag -6 and CCR6 antagonist 4.
Cc1ccc(C2CC(=O)C=C(Nc3ccc(Cl)cc3)C2)cc1 (centres undefined) was read as APJ agonist -2, B2AR ag -6, APJ antag 0, CXCR6 inh -5, EBI2 antag 75*, CCR6 antagonist -3, EBI2 conf 64*, EBI2 ag 3 and bGal counter 6.
Screening Cc1ccc(NC(=O)Cn2nc(C(=O)O)c3ccccc3c2=O)cc1S(=O)(=O)N1CCCCCC1 returned B2AR ag 7, CXCR6 inh -8, EBI2 antag 2 and CCR6 antagonist 22.
`CCOc1ccc(NC(=S)N(CCc2ccncc2)C(C)C)cc1` gave APJ agonist -2, B2AR ag 4, APJ antag -4, CXCR6 inh -1, EBI2 antag 52*, CCR6 antagonist -5, EBI2 conf 7, EBI2 ag -1 and bGal counter 4.
CCOc1ccc(NC(=S)Nc2ccc(OCc3ccccc3)cc2)cc1 was read as APJ agonist 5, B2AR ag -1, APJ antag 8, CXCR6 inh -4, EBI2 antag 58*, CCR6 antagonist 14, EBI2 conf 36, EBI2 ag 0 and bGal counter -13.
Screening O=C1c2cccc3c([N+](=O)[O-])ccc(c23)C(=O)N1CCc1ccccn1 returned APJ agonist 1, B2AR ag 0, APJ antag -68, CXCR6 inh -10, EBI2 antag 75*, CCR6 antagonist -8, EBI2 conf 41, EBI2 ag 0 and bGal counter 8.
`CCOC(=O)N1CCN(C(=O)/C=C/c2ccc([N+](=O)[O-])cc2)CC1` gave APJ agonist 1, B2AR ag -4, APJ antag 17, CXCR6 inh -6, EBI2 antag 80*, CCR6 antagonist -6, EBI2 conf 58*, EBI2 ag 0 and bGal counter 7.
Screening CCOc1ccc(NC(=O)Nc2cc(-c3ccccc3)sc2C(=O)OC)cc1 returned APJ agonist -1, B2AR ag 11, APJ antag -48, CXCR6 inh -4, EBI2 antag 46*, CCR6 antagonist 6, EBI2 conf 21, EBI2 ag -1 and bGal counter -17.
O=C(CNC(=O)c1ccc(C(F)(F)F)cc1)NC1CC1 was read as APJ agonist -2, B2AR ag 3, APJ antag 8, CXCR6 inh -3, EBI2 antag 1 and CCR6 antagonist 1.
`COc1ccc(CCNC(=O)/C(C#N)=C/c2cccc(OCc3ccccc3)c2)cc1OC` gave APJ agonist -3, B2AR ag 22, APJ antag -26, CXCR6 inh -7, EBI2 antag 53*, CCR6 antagonist 8, EBI2 conf 25, EBI2 ag 1 and bGal counter 5.
For O=C(/C=C/c1cccs1)N1CCC2(CC1)Oc1ccc(Cl)cc1C(=O)C21CC(c2ccccc2)=NO1 (centres undefined) the results were APJ agonist 0, B2AR ag 5, APJ antag 10, CXCR6 inh 0, EBI2 antag 61*, CCR6 antagonist 7, EBI2 conf 40, EBI2 ag -1 and bGal counter 6.
For CC1=[N+](C)c2c(ccc3cccnc23)C1(C)C the results were B2AR ag -5, CXCR6 inh -4, EBI2 antag -9 and CCR6 antagonist 14.
COc1ccc(OCC(=O)N2CCN(S(=O)(=O)c3ccccc3[N+](=O)[O-])CC2)cc1 was read as APJ agonist -1, B2AR ag -1, APJ antag -1, CXCR6 inh -6, EBI2 antag 83*, CCR6 antagonist 11, EBI2 conf 61*, EBI2 ag 0 and bGal counter -17.
`O=C(COC(=O)C12CC3CC(CC(Cl)(C3)C1)C2)Nc1ccccc1` gave APJ agonist -2, B2AR ag -4, APJ antag 8, CXCR6 inh 1, EBI2 antag -9 and CCR6 antagonist 3.
Screening CCc1nc2ccc(C(=O)Nc3cc(-c4ccccc4)ccc3OC)cn2c1N(C=O)CCC(C)C returned CXCR6 inh 14 and EBI2 antag 20.
Screening CCCOc1ccc(/C=C/C(=O)N2CCN(c3ccccn3)CC2)cc1 returned APJ agonist -4, B2AR ag -2, APJ antag 3, CXCR6 inh -2, EBI2 antag 46*, CCR6 antagonist 2, EBI2 conf 40, EBI2 ag 1 and bGal counter -1.
COc1cc2nc(C3CCC3)nc(N3CCN(c4ccccc4OC)CC3)c2cc1OC was read as APJ agonist 3, B2AR ag 2, APJ antag -7, CXCR6 inh 9, EBI2 antag 46*, CCR6 antagonist 14, EBI2 conf 36, EBI2 ag 2 and bGal counter -6.
